Measured values published in ChEMBL document CHEMBL1212930, “The hoiamides, structurally intriguing neurotoxic lipopeptides from Papua New Guinea marine cyanobacteria” (J Nat Prod, 2010).

Experiments:
[1] = Cytotoxicity against mouse Neuro2a cells; assay type: functional, cell-based, N2a
[2] = Inhibition of calcium channel in mouse neocortical neurons assessed as inhibition of intracellular calcium oscilations; assay type: cell-based
Outline: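 Primary neocortical neurons from embryonic day 16 Swiss-Webster mice, used at 12–13 DIV. Loaded 1 h with 4 μM fluo-3 plus 0.04% pluronic F-127 in Locke's buffer (pH 7.4), washed four times. Excitation 485 nm, emission 535 nm, read every 1.5 s; 60 s baseline, then compound added as a 4× solution. IC50 given with 95% CI.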

[3] = tested on: NCI-H460; assay: Cytotoxicity against human H460 cells; assay type: functional, cell-based
[4] = Activation of voltage-gated sodium channel in mouse neocortical neuron assessed as intracellular sodium influx
[5] = Activation of voltage-gated sodium channel in mouse Neuro-2a cells assessed as intracellular sodium influx; conditions: N2a
[6] = Homo sapiens, NCI-H460, read-out: IC50

Row | SMILES | IC50 ([1]; n2a) | IC50 [2] | IC50 ([3]; nci-h460) | EC50 [4] | IC50 [5] [nM] | IC50 ([2]; Mus musculus, read-out: IC50) [nM] | EC50 ([4]; Mus musculus, read-out: EC50) [nM] | IC50 [3, 6] [nM] | IC50 ([1]; Mus musculus, N2a, read-out: IC50) [nM]
1 | CCC[C@@H](C)[C@H](OC(C)=O)[C@H](C)[C@H]1OC(=O)[C@H]([C@@H](C)OC(C)=O)NC(=O)[C@H](C(C)C)OC(=O)[C@H](C)[C@H](OC(C)=O)[C@H]([C@@H](C)CC)NC(=O)[C@@]2(C)CSC(=N2)[C@@]2(C)CSC(=N2)c2csc(n2)C[C@H](OC)[C@@H]1C | Not Active | Not Active | Not Active | Not Active |  |  |  |  | 
2 | CCC[C@@H](C)[C@H](O)[C@H](C)[C@@H](O)[C@@H](C)[C@H](Cc1nc(C2=N[C@@](C)(C3=N[C@@](C)(C(=O)N[C@H]([C@@H](O)[C@@H](C)C(=O)OCC)[C@@H](C)CC)CS3)CS2)cs1)OC [HOIAMIDE C] | Not Active | Not Active | Not Active | Not Active |  |  |  |  | 
3 | CCC[C@@H](C)[C@H](OC(=O)c1ccc(Br)cc1)[C@H](C)[C@H]1OC(=O)[C@H]([C@@H](C)O)NC(=O)[C@H](C(C)C)OC(=O)[C@H](C)[C@H](O)[C@H]([C@@H](C)CC)NC(=O)[C@@]2(C)CSC(=N2)[C@@]2(C)CSC(=N2)c2csc(n2)C[C@H](OC)[C@@H]1C |  |  | Not Active |  | 3400 | 87.3 | 9300 |  | 
4 | CCC[C@@H](C)[C@H](O)[C@H](C)[C@H]1OC(=O)[C@H]([C@@H](C)O)NC(=O)[C@H]([C@@H](C)CC)OC(=O)[C@H](C)[C@H](O)[C@H]([C@@H](C)CC)NC(=O)[C@@]2(C)CSC(=N2)[C@@]2(C)CSC(=N2)c2csc(n2)C[C@H](OC)[C@@H]1C [HOIAMIDE B] | Not Active |  |  |  |  | 79.8 | 3900 | 8300 | 
5 | CCC[C@@H](C)[C@H](O)[C@H](C)[C@H]1OC(=O)[C@H]([C@@H](C)O)NC(=O)[C@H](C(C)C)OC(=O)[C@H](C)[C@H](O)[C@H]([C@@H](C)CC)NC(=O)[C@@]2(C)CSC(=N2)[C@@]2(C)CSC(=N2)c2csc(n2)C[C@H](OC)[C@@H]1C [HOIAMIDE A] |  |  |  |  |  | 45.6 | 1700 | 11200 | 2100
